Bridges are numbered along the chain shown (N, C = ends). Where no end group is shown, it is not given here.

Experiment [1] deals with THP-1 cells. The experiment can be described thus: Inhibition of THP-1 cell adhesion to LLG-C4-GST or LLG-C4 substratum. The experiment is classed as cell-based. In short, it runs like this:
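THP-1 cells were mixed in suspension with test peptides at the indicated final concentrations, or with 2.5 mM EDTA. They were then incubated 60 min in wells coated with peptide–GST fusion. Unbound cells were removed by PBS washing and bound cells quantitated by phosphatase assay. Mean of triplicate wells; repeated in two further experiments.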

The subject of experiment [2] is THP-1 cells. Put plainly: THP-1 cell adhesion to von Willebrand factor. The experiment is classed as cell-based. To be noted: data not shown. Summed up:
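THP-1 cells were incubated 60 min at 37°C in wells coated with von Willebrand factor or fibronectin (2 μg per well, BSA-blocked), with test peptides at the indicated concentrations. Unbound cells were washed off with PBS and bound cells read by phosphatase assay. Triplicate wells.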

Experiment [3] concerns αMβ2 integrin. Put plainly: Phage binding to purified αMβ2 integrin. The settings on record: phage-displayed peptide; data not shown.
For experiment [4], the system named is THP-1 cells. Put plainly: THP-1 cell adhesion to immobilized peptides or GST fusion proteins. To be noted: 60 min; for THP-1 cell binding to substance coated on microtiter wells: phorbol ester–activated THP-1 cells, phosphatase assay. The class given is cell-based. Summed up:
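Proteins or synthetic peptides coated at 2 μg per well in TBS unless indicated; polymerised peptide made with 0.25% final glutaraldehyde. Wells blocked with 5% BSA and washed with PBS. Cells were preactivated for 30 min at room temperature in serum-free medium with 50 nM phorbol dibutyrate or 200 μM activating peptide. Then 10^5 cells/well were incubated 60 min at 37°C. Bound cells were read by cellular phosphatase assay.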

Another experiment concerns αM subunit I domain. Put plainly: LLG-C4-GST binding to purified αM subunit I domain. To be noted: LLG-C4-GST 10 μg/ml; for inhibition of LLG-C4-GST binding to the I domain: peptide 100 μM, triplicate wells. Summed up:
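The αM I domain was expressed as a GST fusion in E. coli, purified on glutathione beads and released by thrombin cleavage; it was then coated on wells. Peptide–GST fusion or GST at the indicated concentrations (10 μg/ml in methods) was incubated 1 h in 25 mM octylglucoside/TBS/1 mM MnCl2. Bound protein was detected with Eu3+-labelled anti-GST antibodies. Triplicate wells, three experiments.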

The test system of experiment [5] is αMβ2 integrin. Put plainly: LLG-C4-GST binding to immunocaptured αMβ2 integrin. To be noted: integrin immunocaptured with MEM170 or OKM1. Summed up:
(§1)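 Integrins from buffy-coat lysate in 1% octylglucoside/1 mM MnCl2/TBS were captured for 2 h at 4°C on wells coated with subunit antibodies (MEM170, OKM1 or 2E7), then washed five times. Peptide–GST fusion or GST (10 μg/ml; 2 μg/well per legend) bound 1 h in 25 mM octylglucoside/TBS/1 mM MnCl2, ± EDTA. Detection by Eu3+-chelate-labelled anti-GST antibody fluorescence. Repeated three times.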

The next experiment relates to β2 integrin. The experiment can be described thus: LLG-C4-GST binding to integrin immunocaptured with β2 subunit antibody 2E7. The settings on record: β2 subunit antibody 2E7 used for immunocapture. In short, it runs like this:
as §1

Experiment [6] deals with αXβ2 integrin–transfected L cells. Put plainly: Binding of αXβ2 integrin-transfected L cells to LLG-C4-GST. The class given is cell-based, mouse. The settings on record: three experiments in triplicate wells. In short, it runs like this:
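αXβ2-transfected mouse L cells were incubated in wells coated with peptide–GST fusion or GST (2 μg/well, BSA-blocked), 60 min at 37°C, 10^5 cells/well. The β2-blocking antibody 7E4 or EDTA served as competitors. After PBS washing, bound cells were read by phosphatase assay and given as percentage adhesion. Triplicate wells; three experiments.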

Another experiment relates to T cells. The experiment can be described thus: T cell binding to TNF-α-stimulated Eahy926 endothelial cell monolayer. The class given is cell-based. To be noted: peptide 50 μM; 45 min; phosphatase assay; triplicate wells. In short, it runs like this: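 Eahy926 endothelial cells were seeded at 5×10^4/well, grown 3 d, then stimulated 16 h with TNF-α (10 ng/ml). Blood T cells were isolated by Ficoll-Hypaque and nylon wool. T cells (1.5×10^5/well) were bound 30 min at 4°C then 15 min at 37°C, with test or control peptide at 50 μM. Unbound cells were removed by immersing the plate in PBS. Phosphatase assay; triplicate wells.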

Experiment [7] deals with THP-1 cells. The experiment can be described thus: THP-1 adhesion to A2 domain-deleted von Willebrand factor. The settings on record: phosphatase assay; triplicate wells. The class given is cell-based. In short, it runs like this: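 Wild-type or A2-domain-deleted recombinant von Willebrand factor was captured on wells coated with anti-von Willebrand factor antibody D′-D3. THP-1 cells were incubated with competitor peptides at the stated concentrations. Bound cells were read by phosphatase assay, expressed relative to wild-type von Willebrand factor binding (100%). Triplicate wells; similar in two further experiments.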

A further experiment deals with Jurkat cells. Put plainly: Jurkat cell adhesion to ICAM-1-Fc. The experiment is classed as cell-based.
Experiment [8] deals with THP-1 cells. Put plainly: THP-1 cell migration on fibrinogen-coated Transwell filters. The settings on record: 200 μM; 8-μm Transwell; 10% serum; 18 h; n = 6. The class given is cell-based. Summed up:
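Both faces of 8-μm-pore Transwell filters were coated with fibrinogen or peptide–GST fusion (40 μg/ml; GST control) and blocked with 5% BSA. THP-1 cells (5×10^4) were placed in the upper chamber in 10% serum medium, ± test peptides at 200 μM; the lower chamber held the same medium. After 18 h at 37°C, filters were methanol-fixed and stained with 0.1% toluidine blue. Cells on the lower surface were counted microscopically.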

Experiment [9] has as its target β2 integrins of THP-1 cells (adhesion to LLG-C4 substrata).
For experiment [10] the target is unchanged. This is another data set of the same source.

In the case of CLLGC (disulfide), the “concentrations at which THP-1 cell adhesion on LLG-C4-GST was readily inhibited” value in the experiment with THP-1 cells [1] (LLG-C4-GST substratum, phosphatase assay) was no less than 1 mM. The “inhibition of THP-1 binding to von Willebrand factor at 500 μM” value in the experiment on THP-1 cells [2] is given as “inhibited”.
With “CPCFLLGCC (also: bicyclic or more (positions not given here)) [LLG-C4]”, the “affinity to αMβ2 in phage-binding experiments in comparison to the other clones” value in the experiment on αMβ2 integrin [3] was “higher affinity”. Besides, in the experiment on THP-1 cells [4], the “THP-1 cell binding to substance coated on microtiter wells” value is on record as “bound strongly”.
On to CAAGC (disulfide), for which the “competition of THP-1 cell adhesion on LLG-C4-GST (in words)” value in the experiment with THP-1 cells [1] (LLG-C4-GST substratum) is listed as “only a weak competitor”.
CPCFLLGCC [LLG-C4 (1)]: the “inhibition of LLG-C4-GST binding to the I domain” value in the experiment with αM subunit I domain is on record as “blocked”.
In the case of `O=C(O)CN(CCN(CC(=O)O)CC(=O)O)CC(=O)O` [EDTA], in the experiment with αMβ2 integrin [5], the “effect of EDTA on LLG-C4-GST binding to αMβ2 integrin” value is “inhibited the binding”. In addition, the “effect of EDTA on LLG-C4-GST binding to integrin captured with 2E7” value in the experiment on β2 integrin is reported as “only partially inhibited”. Besides, the “effect of EDTA on LLG-C4-GST binding to the I domain” value in the experiment with αM subunit I domain (EDTA 2.5 mM) is “blocked the binding”. For the same molecule, the “effect of EDTA on THP-1 binding to LLG-C4-GST” value in the experiment on THP-1 cells [1] (EDTA 2.5 mM, phorbol ester–activated cells) was “abolished the binding”. Moreover, the “binding of αXβ2-transfected L cells to LLG-C4-GST, effect of competitor” value in [6] is given as “inhibited”.
Take “ACDCRGDCFCG (also: bicyclic or more (positions not given here)) [RGD-4C]”: the “effect on T cell binding to TNF-α–stimulated endothelial cells” value in the experiment with T cells is “no effect”. Also, the “effect on THP-1 adhesion to the A2-deleted von Willebrand factor” value in the experiment with THP-1 cells [7] is “blocked”.
For “CPCFLLGCC (also: bicyclic or more (positions not given here)) [C(1-9;3-8)]”, in the experiment on THP-1 cells [4] (peptide coated in presence of glutaraldehyde, 10^5 cells per well), the “THP-1 cell binding to peptide cross-linked with glutaraldehyde” value is “inactive even after the cross-linking”. Moreover, the “THP-1 cell binding to substance coated on microtiter wells” value in the experiment on THP-1 cells [4] is given as “failed to bind”. The “fold less active than C(1-8;3-9), THP-1 cell adhesion on LLG-C4-GST” value in the experiment with THP-1 cells [1] (relative to C(1-8;3-9)) is given as 20 fold. In addition, the “inhibition of Jurkat cell adhesion to ICAM-1-Fc (in words)” value with Jurkat cells was “severalfold less active and had hardly any effect”. Also, in the experiment on THP-1 cells [8], the “effect on THP-1 cell migration on fibrinogen” value is “inhibited only partially”.
CPCFLLGCC [LLG-C4 (2)]: in the experiment with αM subunit I domain, the “inhibition of LLG-C4-GST binding to the I domain” value is listed as “did not inhibit”.
With CPCFLLGCC (disulfide 1-8, 3-9) [C(1-8;3-9) peptide], in [9], the IC50 of inhibition of THP-1 cell adhesion on LLG-C4-GST (blocks m22 with m1) came out at 20 µM.
For the molecule CLLGC (also: cyclic, type of ring not given here) [CLLGC peptide], in experiment [10], the inhibition of THP-1 cell adhesion on LLG-C4-GST (blocks m22 with m1) was greater than 1 mM.

For the origin of these results see paper PMC2174336 (The Journal of Cell Biology, 2001).
